Read-outs that look alike come from different tables or passages of the source.
Legend:
[1] = target: T1, K. pneumoniae LpxH (KpLpxH) (Klebsiella pneumoniae subsp. pneumoniae, UniProt A6T5R0); conditions: cited from earlier work; for Percentage Activity of KpLpxH (vi/v0) / Percentage Inhibition of KpLpxH: 0.1 μM inhibitor, previously reported
T1 sequence (A6T5R0 1-240): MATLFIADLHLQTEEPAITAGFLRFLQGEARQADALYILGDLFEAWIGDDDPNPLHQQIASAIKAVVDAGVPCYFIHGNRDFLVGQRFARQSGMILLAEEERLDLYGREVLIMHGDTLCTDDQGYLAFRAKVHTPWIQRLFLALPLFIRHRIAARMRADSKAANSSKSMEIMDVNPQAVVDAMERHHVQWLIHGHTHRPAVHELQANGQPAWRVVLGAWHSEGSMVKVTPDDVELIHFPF

[2] = target: T1, K. pneumoniae LpxH (KpLpxH); assay: LpxE-coupled malachite green LpxH activity assay; type: biochemical
Summary of the method: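 Enzyme/inhibitor and substrate mixes were preincubated 10 min at 37 °C, then combined (final 100 μM UDP-DAGn, 10 ng/mL enzyme). Aliquots were EDTA-quenched, then A. aeolicus LpxE 5 μg/mL was added for 30 min at 37 °C. Formic acid stop; malachite green A620. Triplicates; activity normalized to DMSO control; IC50 fit converted to competitive KI.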

| SMILES | Percentage Activity of KpLpxH (vi/v0) [1] | Percentage Inhibition of KpLpxH [1] | Percentage Activity of KpLpxH (vi/v0) ([1]; listed as 2 (JH-LPH-33)) | IC50 ([1]; read-out: IC50 of KpLpxH inhibition, reported value) [nM] | Ki ([1]; read-out: KI for KpLpxH, reported value) [nM] | Percentage Inhibition of KpLpxH ([2]; 0.1 μM inhibitor) [%] | Ki ([2]; read-out: KI for KpLpxH, from IC50, competitive binding mode, KM 68.1 μM) [nM] |
| --- | --- | --- | --- | --- | --- | --- | --- |
| CC(=O)N1CCc2cc(S(=O)(=O)N3CCN(c4cccc(C(F)(F)F)c4)CC3)ccc21 [Compound 1] | 78^[16] % | 22^[16] % | – | – | – | – | – |
| CC(=O)N1CCc2cc(S(=O)(=O)N3CCN(c4cc(Cl)cc(C(F)(F)F)c4)CC3)ccc21 [Compound 2] | 21% | 79^[16] % | 21^[16] % | 26 | 10 | – | – |
| O=C(CCCCCNC(=O)Nc1ccc(S(=O)(=O)N2CCN(c3cc(Cl)cc(C(F)(F)F)c3)CC2)cc1)NO [Compound 13] | – | – | – | – | – | 97 | 3.1 |

— publication PMC10239344 (ChemMedChem, 2023)
